Measurements from ChEMBL document CHEMBL4513216, “Probing the Open Global Health Chemical Diversity Library for Multistage-Active Starting Points for Next-Generation Antimalarials” (ACS Infect Dis, 2020).

Assay: Toxicity liver stage against HepG2, at 10uM
Type: cell-based
Parameters: test concentration 10 uM, cell line HepG2-A16-CD81EGFP
Settings: human, HepG2-A16-CD81EGFP cells; read-out: INHIBITION
Method in brief: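 Uninfected HepG2-A16-CD81EGFP cells, 3 × 10^3 per well, 1536-well, plated on prespotted compound at 10 μM final, parasite-free screening media added to match infected plates; puromycin 10 μM positive, DMSO 0.5% negative; run in parallel with 48 h PbLuc assay at 37 °C, 5% CO2; viability by CellTiter-Glo luminescence, normalized to controls.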

Compared with `CN(C)CC1CSCCCN1C(=O)c1ccc(-c2ccccc2)cc1` (stereo not given), `CC(C)NC(=O)c1ccc2c(c1)nc1n2CCN(Cc2ccccc2)C1` is higher in cytotoxicity at 10 µM: 4.54% for the first, 6.61% for the second.

Going from `CCN1C(=O)CC(c2ccccc2)C12CCN(c1ncc(C)cn1)CC2` (stereo not given) to `c1cnc(N2CC3(CCN(C4CCOCC4)CC3)c3ccccc32)nc1`, the cytotoxicity at 10 µM falls from -2.6% to -6.32%.

Going from `CC(=O)NCC(=O)N1CCc2nc(C)nc(C)c2CC1` to `CCN1N=C(C(=O)N2CCCC(c3nc(C)cs3)C2)CCC1=O` (stereo not given), the cytotoxicity at 10 µM rises from -12% to -3.12%.

Going from `CCn1c(O)c(C(C)=O)c2cc(C)ccc21` to `Cc1cnc2c(c1)N(C(=O)c1ccc(=O)n(C)c1)CCO2`, the cytotoxicity at 10 µM rises from -8.24% to 0.965%.

Compared with `O=C(c1ccnn1COc1ccc(Cl)cc1)N1CCSCC1`, `COc1ccc(CN2CC[C@@H](O)[C@@H]2Cc2cnn(C)c2)cc1` is lower in cytotoxicity at 10 µM: -4.56% for the first, -68.3% for the second.

Compared with `CN1C[C@@H](C(=O)NC(C)(C)C)[C@@]2(COc3ccc(F)cc3C2=O)C1`, `Cc1c(C(=O)NCCC2CN(C)CCO2)n(C)c2c(C)cccc12` (stereo not given) is lower in cytotoxicity at 10 µM: 1.5% for the first, -3.83% for the second.

First: COc1ccccc1CC(C)CC(=O)NC(C)C (stereo not given)
Second: CC(C)NC(=O)CN(C)C1CCN(c2cnc3ccccc3n2)CC1
The cytotoxicity at 10 µM of the first is higher: 6.16% for the first, -6.14% for the second.

First: O=S(=O)(c1ccc(F)cc1F)N1CCCCC1c1nnc2n1CCCC2 (stereo not given)
Second: CCn1cnnc1C1CCN(C(=O)c2cc(F)ccc2OC)CC1
The cytotoxicity at 10 µM of the first is higher: 2.22% for the first, -3.35% for the second.

Going from `Cc1cnn(CC2CCCCN2CC(=O)Nc2cccnc2)c1` (stereo not given) to `Cc1nc(C)n(C2CCCN(C(=O)CCOc3cccc(F)c3)C2)n1` (stereo not given), the cytotoxicity at 10 µM falls from 3.5% to -1.79%.

First: COCC(C)(CCO)NC(=O)Nc1cccc(F)c1C (stereo not given)
Second: Cc1cccc(NC(=O)C2CSCN2C(=O)c2cnccn2)c1C (stereo not given)
The cytotoxicity at 10 µM of the first is higher: 7.94% for the first, -0.691% for the second.

Compared with `COc1cccc(CC(=O)NC2CCCc3cn[nH]c32)c1` (stereo not given), `COc1cccc2c1OCC(CNC(=O)CSc1nc(N)n[nH]1)C2` (stereo not given) is lower in cytotoxicity at 10 µM: 12.5% for the first, 0.712% for the second.

Compared with `COc1ccc(-n2cnnc2SCCC#N)cn1`, `CCc1ncc2c(n1)CN(C(=O)CCCc1ccc(OC)cc1)C2` is lower in cytotoxicity at 10 µM: 22.2% for the first, -7.32% for the second.

First: Cn1ccc(C(=O)NC2CCC23CCN(C(=O)c2ccccn2)CC3)c1 (stereo not given)
Second: Cc1nc[nH]c1C(=O)N1CC[C@@H](NC(=O)c2ccccn2)[C@H](O)C1
The cytotoxicity at 10 µM of the first is lower: -71.7% for the first, 4.61% for the second.

First: COCCO[C@@H]1CCN(C(=O)c2ccc[nH]2)[C@H]1Cc1cnn(C)c1
Second: O=C(NC1CCCN(CCCc2ccccc2)C1)C1=CCCCC1 (stereo not given)
The cytotoxicity at 10 µM of the first is lower: -71.7% for the first, -0.739% for the second.

Going from `CNC(=O)c1cn2cc(-c3ccccc3Cl)n(CC3CC3)c(=O)c2n1` to `N#Cc1ccccc1CN1CCCC(c2nccn2CC2CC2)C1` (stereo not given), the cytotoxicity at 10 µM rises from 0.562% to 2.84%.

First: O=C(CN1C(=O)CCNC1=O)N1CCC(c2ccc(F)cc2)C1 (stereo not given)
Second: O=C1N(Cc2ccc(F)cc2)CCCC12CCN(C1CCSCC1)C2 (stereo not given)
The cytotoxicity at 10 µM of the first is higher: 4.3% for the first, 1.77% for the second.

First: Nc1ccncc1-n1cc(CCO)cn1
Second: CSCc1nc(CCNC(=O)c2cnn(C(C)C)c2)cs1
The cytotoxicity at 10 µM of the first is higher: 0.769% for the first, -7.91% for the second.

First: COc1ccccc1N1CCN(CC[C@H](O)c2ccccc2)CC1=O
Second: O=C(CN(C1=NCCCC1)c1ccccc1)c1ccc2c(c1)OCCO2
The cytotoxicity at 10 µM of the first is lower: -0.081% for the first, 8.9% for the second.

Going from `Fc1ccc(Cn2ncc3c2CN(c2noc(C4CC4)n2)C3)cc1` to `CN1CCc2[nH]cnc2C12CCN(Cc1ccc3nsnc3c1)CC2`, the cytotoxicity at 10 µM rises from -2.76% to 5.05%.

Compared with `O=C(CCc1cc2n(n1)CCCN(C(=O)[C@H]1CCCO1)C2)NC1CC1`, `O=C([C@@H]1C[C@@H]2CCN(Cc3ccc4c(c3)OCO4)C[C@@H]2O1)N1CCCC1` is lower in cytotoxicity at 10 µM: 4.78% for the first, -2.46% for the second.

Compared with `CCOc1ccc(CN2CCNC(C(=O)NC3CC3)C2)cc1CO` (stereo not given), `CC(C)(C)c1cc(CN2C[C@H]3CC[C@@H](C2)N(Cc2ccccn2)C3)n[nH]1` is lower in cytotoxicity at 10 µM: 2.95% for the first, 0.541% for the second.

First: Cc1ccccc1-n1c(C)cc(=O)[nH]c1=O
Second: CC(C)(C)c1cc2ncn(CCCN3CCCCC3CO)c(=O)c2s1 (stereo not given)
The cytotoxicity at 10 µM of the first is higher: -2.4% for the first, -5.39% for the second.

With `Cn1cnc2c1C(COCC1CCOCC1)CN(c1ncccn1)C2` (stereo not given) the cytotoxicity at 10 µM was -74.1%.
